Results from different studies.
Read-out: cell growth or viability

C=C1CC[C@@H]2[C@](C)(CO)[C@H](O)CC[C@@]2(C)[C@@H]1C/C=C1/C(=O)OC[C@H]1O — IC50 (SW480; MTT; 24 h): 5.08 µM
COc1ccc(Nc2ncnc3c2ncn3Cc2ccc(C(=O)Nc3ccccc3N)cc2)cc1 — IC50 (MM1.S; MTT; 72 h): 15.8 µM
NNc1nc2c(Cl)cc(Cl)cc2c(=O)n1-c1ccccc1 — IC50 (SW480; MTT; 48 h): > 200 µM
COc1cccc2c1C(=O)c1c(O)c3c(c(O)c1C2=O)C[C@@](O)(C(=O)CO)C[C@@H]3O[C@H]1C[C@H](N)[C@H](O)[C@H](C)O1 — IC50 (SW480; MTT; 72 h): 0.75 µM
Cc1cc(Nc2ncnc3ccc(NC4=NC(C)(C)CO4)cc23)ccc1Oc1ccn2ncnc2c1 — IC50 (NCI-N87; ATP luminescence): 0.0898 µM
Cc1cc2c(C(=O)O)cccc2n1-c1nc2c(c(NCc3ccccc3)n1)CCCN2 — IC50 (MM1.S; 72 h): 0.9 µM
COc1ccc(Nc2ncnc3c2ncn3Cc2ccc(C(=O)NO)cc2)cc1 — IC50 (MM1.S; MTT; 72 h): 2.04 µM
O=c1c2cc(Cl)cc(Cl)c2nc(NNc2cccc(Cl)c2)n1-c1ccccc1 — IC50 (SW480; MTT; 48 h): > 200 µM
COc1cccc2c1C(=O)c1c(O)c3c(c(O)c1C2=O)C[C@@](O)(C(=O)CO)C[C@@H]3O[C@H]1C[C@H](N)[C@H](O)[C@H](C)O1 — IC50 (HGC-27; 96 h): 0.166 µM
Cc1ccc(NNc2nc3c(Cl)cc(Cl)cc3c(=O)n2-c2ccccc2)cc1 — IC50 (SW480; MTT; 48 h): 132 µM
Nc1ccccc1NC(=O)c1ccc(Cn2cnc3c(Nc4ccc(Cl)cc4)ncnc32)cc1 — IC50 (MM1.S; MTT; 72 h): 1.13 µM
COc1c(Cl)cccc1Nc1c(-c2ccncc2OC[C@@H]2COCCO2)[nH]c2c1C(=O)NCC2 — IC50 (NCI-N87; ATP luminescence): 0.0127 µM
Cc1c(C)c2c(c(C)c1O)CCC(C)(COc1ccc(CC3SC(=O)NC3=O)cc1)O2 (stereo not shown) — IC50 (THLE-2; MTT): 16.3 µM
CC1(P2(=O)CCCCC2)CCCCC1 — IC50 (SW480; MTT; 72 h): > 100 µM
O=C(NO)Nc1nc2c(Cl)cc(Cl)cc2c(=O)n1-c1ccc(Cl)cc1 — IC50 (SW480; MTT; 48 h): > 200 µM
O=C(NO)c1ccc(Cn2cnc3c(Nc4ccc(Br)cc4F)ncnc32)cc1 — IC50 (MM1.S; MTT; 72 h): 1.87 µM
NNc1nc2ccc(Br)cc2c(=O)n1-c1ccccc1 — IC50 (SW480; MTT; 48 h): 136 µM
COc1cccc2c1C(=O)c1c(O)c3c(c(O)c1C2=O)C[C@@](O)(C(=O)CO)C[C@@H]3O[C@H]1C[C@H](N)[C@H](O)[C@H](C)O1 — IC50 (SW480; MTT; 24 h): 0.79 µM
NNc1nc2c(Cl)cc(Cl)cc2c(=O)n1-c1ccc(Cl)cc1 — IC50 (SW480; MTT; 48 h): > 200 µM
CC1=CC(=O)C(C(C)C)=CC1=O — IC50 (FR2; SRB; 48 h): < 100 µM
CCCN1CC(Oc2ccc([C@@H]3c4[nH]c5ccccc5c4C[C@@H](C)N3CC(C)(C)F)cc2)C1 — IC50 (CAMA-1): 0.126 µM
O=C(NO)Nc1nc2ccc(Br)cc2c(=O)n1-c1ccccc1 — IC50 (SW480; MTT; 48 h): > 200 µM
